Results as given in ChEMBL document CHEMBL1153250, “Discovery and SAR of novel, potent and selective hexahydrobenzonaphthyridinone inhibitors of poly(ADP-ribose)polymerase-1 (PARP-1)” (Bioorg Med Chem Lett, 2010).

target: T1, Poly [ADP-ribose] polymerase 1 (Homo sapiens, UniProt P09874); assay: Inhibition of human PARP1 by scintillation proximity assay; settings: not given
T1 sequence (P09874 whole entry): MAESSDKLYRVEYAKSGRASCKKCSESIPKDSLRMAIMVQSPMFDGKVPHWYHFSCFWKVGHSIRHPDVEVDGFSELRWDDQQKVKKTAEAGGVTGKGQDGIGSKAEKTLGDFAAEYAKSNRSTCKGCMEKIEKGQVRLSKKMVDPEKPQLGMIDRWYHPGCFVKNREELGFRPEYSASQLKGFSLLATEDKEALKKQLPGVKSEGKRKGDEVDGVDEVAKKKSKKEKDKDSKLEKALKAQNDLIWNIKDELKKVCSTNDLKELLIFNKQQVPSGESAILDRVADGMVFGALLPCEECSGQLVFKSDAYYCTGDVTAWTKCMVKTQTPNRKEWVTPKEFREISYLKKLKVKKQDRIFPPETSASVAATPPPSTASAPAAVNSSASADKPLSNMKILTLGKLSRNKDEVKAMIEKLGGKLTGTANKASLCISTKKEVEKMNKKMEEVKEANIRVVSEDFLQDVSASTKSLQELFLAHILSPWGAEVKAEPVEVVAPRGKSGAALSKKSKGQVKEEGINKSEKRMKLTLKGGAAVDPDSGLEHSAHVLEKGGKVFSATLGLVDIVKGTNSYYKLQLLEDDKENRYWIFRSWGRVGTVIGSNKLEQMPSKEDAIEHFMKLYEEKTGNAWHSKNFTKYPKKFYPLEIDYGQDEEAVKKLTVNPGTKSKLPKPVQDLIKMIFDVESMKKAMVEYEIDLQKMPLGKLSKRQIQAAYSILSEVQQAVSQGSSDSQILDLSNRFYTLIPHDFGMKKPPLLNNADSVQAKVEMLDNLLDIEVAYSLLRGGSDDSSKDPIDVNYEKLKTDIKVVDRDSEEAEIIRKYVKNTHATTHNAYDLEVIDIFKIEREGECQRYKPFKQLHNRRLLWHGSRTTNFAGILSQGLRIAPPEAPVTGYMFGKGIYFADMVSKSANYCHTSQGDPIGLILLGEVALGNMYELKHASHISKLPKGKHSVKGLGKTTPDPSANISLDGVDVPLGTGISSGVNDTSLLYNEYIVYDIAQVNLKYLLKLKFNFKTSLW

IC50 [nM]	Structure (SMILES)
15	O=C(O)CCCC(=O)N1CCc2cccc3c2C1CNC3=O (stereo unspecified)
37	O=C1NCC2c3c(cccc31)CCN2C(=O)c1cccc(Cl)c1 (stereo unspecified)
1	O=C1NCC2c3c(cccc31)CCN2C(=O)Cc1cccnc1 (stereo unspecified)
35	O=C1NCC2c3c(cccc31)CCN2C(=O)c1ccccc1Cl (stereo unspecified)
6	O=C1NCC2c3c(cccc31)CCN2C(=O)CN1CCCCC1 (stereo unspecified)
16	O=C1NCC2c3c(cccc31)CCN2C(=O)Cc1ccccc1Cl (stereo unspecified)
7	O=C1NCC2c3c(cccc31)CCN2C(=O)Cc1ccc(Br)cc1 (stereo unspecified)
10	O=C1NCC2c3c(cccc31)CCN2C(=O)Cc1ccncc1 (stereo unspecified)
5	O=C1NCC2c3c(cccc31)CCN2C(=O)Cc1cccc(Cl)c1 (stereo unspecified)
9	N#Cc1ccc(CC(=O)N2CCc3cccc4c3C2CNC4=O)cc1 (stereo unspecified)
13	CCN(CC)Cc1ccc(C(=O)N2CCc3cccc4c3C2CNC4=O)cc1 (stereo unspecified)
140	O=C1NCC2NCCc3cccc1c32 (stereo unspecified)
13	Cc1c(CC(=O)N2CCc3cccc4c3C2CNC4=O)sc2ccccc12 (stereo unspecified)

Structure (SMILES)	IC50 [nM]
O=C1NCC2c3c(cccc31)CCN2C(=O)Cc1ccc(Cl)cc1 (stereo unspecified)	5
O=C1NCC2c3c(cccc31)CCN2C(=O)CN1CCC(c2ccccc2)CC1 (stereo unspecified)	0.5
CN1CCN(CC(=O)N2CCc3cccc4c3C2CNC4=O)CC1 (stereo unspecified)	97
O=C1NCC2c3c(cccc31)CCN2S(=O)(=O)Cc1ccccc1 (stereo unspecified)	83
O=C1NCC2c3c(cccc31)CCN2C(=O)c1ccccc1 (stereo unspecified)	4
O=C1NCC2c3c(cccc31)CCN2C(=O)OCc1ccccc1 (stereo unspecified)	14
O=C1NCC2c3c(cccc31)CCN2C(=O)NCc1ccccc1 (stereo unspecified)	12
O=C1NCC2c3c(cccc31)CCN2C(=O)Nc1ccccc1 (stereo unspecified)	11
O=C1NCC2c3c(cccc31)CCN2C(=O)Oc1ccccc1 (stereo unspecified)	9
O=C1NCC2c3c(cccc31)CCN2C(=O)C1CCNC1 (stereo unspecified)	1

target: T1, Poly [ADP-ribose] polymerase 1; assay: Inhibition of PARP1 in human HeLa cells assessed as inhibition of hydrogen peroxide-induced poly(ADP-ribosyl)ation; type: cell-based; settings: not given

Structure (SMILES)	EC50 [nM]
O=C(O)CCCC(=O)N1CCc2cccc3c2C1CNC3=O (stereo unspecified)	5000
O=C1NCC2c3c(cccc31)CCN2C(=O)Cc1ccc(Cl)cc1 (stereo unspecified)	650
O=C1NCC2c3c(cccc31)CCN2C(=O)CN1CCC(c2ccccc2)CC1 (stereo unspecified)	410
CN1CCN(CC(=O)N2CCc3cccc4c3C2CNC4=O)CC1 (stereo unspecified)	3500
O=C1NCC2c3c(cccc31)CCN2C(=O)Cc1cccnc1 (stereo unspecified)	360
O=C1NCC2c3c(cccc31)CCN2S(=O)(=O)Cc1ccccc1 (stereo unspecified)	2700
O=C1NCC2c3c(cccc31)CCN2C(=O)CN1CCCCC1 (stereo unspecified)	280
O=C1NCC2c3c(cccc31)CCN2C(=O)Cc1ccccc1Cl (stereo unspecified)	900
O=C1NCC2c3c(cccc31)CCN2C(=O)c1ccccc1 (stereo unspecified)	840
O=C1NCC2c3c(cccc31)CCN2C(=O)Cc1ccc(Br)cc1 (stereo unspecified)	200
O=C1NCC2c3c(cccc31)CCN2C(=O)OCc1ccccc1 (stereo unspecified)	130
O=C1NCC2c3c(cccc31)CCN2C(=O)Cc1ccncc1 (stereo unspecified)	4600
O=C1NCC2c3c(cccc31)CCN2C(=O)Cc1cccc(Cl)c1 (stereo unspecified)	1100
N#Cc1ccc(CC(=O)N2CCc3cccc4c3C2CNC4=O)cc1 (stereo unspecified)	200
O=C1NCC2c3c(cccc31)CCN2C(=O)NCc1ccccc1 (stereo unspecified)	690
CCN(CC)Cc1ccc(C(=O)N2CCc3cccc4c3C2CNC4=O)cc1 (stereo unspecified)	310
O=C1NCC2c3c(cccc31)CCN2C(=O)Nc1ccccc1 (stereo unspecified)	1100
O=C1NCC2c3c(cccc31)CCN2C(=O)Oc1ccccc1 (stereo unspecified)	1400
O=C1NCC2c3c(cccc31)CCN2C(=O)C1CCNC1 (stereo unspecified)	3200
Cc1c(CC(=O)N2CCc3cccc4c3C2CNC4=O)sc2ccccc12 (stereo unspecified)	1300

system: not listed separately; assay: Inhibition of Tankyrase at 1 uM; settings: not given

inhibition [%]	Structure (SMILES)
11	O=C1NCC2NCCc3cccc1c32 (stereo unspecified)

system: not listed separately; assay: Intrinsic clearance in rat liver microsomes; type: ADME, Microsome; settings: not given

microsomal CLint [µL/min/mg]	Structure (SMILES)
3	O=C1NCC2c3c(cccc31)CCN2C(=O)Cc1cccnc1 (stereo unspecified)
18	O=C1NCC2c3c(cccc31)CCN2C(=O)CN1CCCCC1 (stereo unspecified)

target: Poly [ADP-ribose] polymerase 2 (Homo sapiens, UniProt Q9UGN5); assay: Inhibition of PARP2; settings: not given
Sequence (Q9UGN5 whole entry): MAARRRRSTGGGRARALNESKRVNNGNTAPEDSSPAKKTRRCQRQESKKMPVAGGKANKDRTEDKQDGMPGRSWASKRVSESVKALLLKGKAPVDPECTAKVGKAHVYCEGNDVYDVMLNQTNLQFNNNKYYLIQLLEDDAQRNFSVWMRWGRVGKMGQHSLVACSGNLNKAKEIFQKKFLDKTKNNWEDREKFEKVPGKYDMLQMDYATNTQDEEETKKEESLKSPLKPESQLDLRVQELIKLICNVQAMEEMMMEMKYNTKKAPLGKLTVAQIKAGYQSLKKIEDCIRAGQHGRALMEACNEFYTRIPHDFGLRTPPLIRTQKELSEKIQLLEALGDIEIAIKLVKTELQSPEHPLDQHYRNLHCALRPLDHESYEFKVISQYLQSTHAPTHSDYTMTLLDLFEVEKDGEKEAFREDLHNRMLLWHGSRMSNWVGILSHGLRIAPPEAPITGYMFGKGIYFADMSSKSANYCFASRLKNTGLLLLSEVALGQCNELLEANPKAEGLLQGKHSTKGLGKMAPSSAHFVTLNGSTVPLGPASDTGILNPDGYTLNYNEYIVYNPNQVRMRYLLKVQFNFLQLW

IC50 [nM]	Structure (SMILES)
1	O=C1NCC2c3c(cccc31)CCN2C(=O)Cc1cccnc1 (stereo unspecified)

target: T2, Protein mono-ADP-ribosyltransferase PARP3 (Homo sapiens, UniProt Q9Y6F1); assay: Inhibition of PARP3; settings: not given
T2 sequence (Q9Y6F1 whole entry): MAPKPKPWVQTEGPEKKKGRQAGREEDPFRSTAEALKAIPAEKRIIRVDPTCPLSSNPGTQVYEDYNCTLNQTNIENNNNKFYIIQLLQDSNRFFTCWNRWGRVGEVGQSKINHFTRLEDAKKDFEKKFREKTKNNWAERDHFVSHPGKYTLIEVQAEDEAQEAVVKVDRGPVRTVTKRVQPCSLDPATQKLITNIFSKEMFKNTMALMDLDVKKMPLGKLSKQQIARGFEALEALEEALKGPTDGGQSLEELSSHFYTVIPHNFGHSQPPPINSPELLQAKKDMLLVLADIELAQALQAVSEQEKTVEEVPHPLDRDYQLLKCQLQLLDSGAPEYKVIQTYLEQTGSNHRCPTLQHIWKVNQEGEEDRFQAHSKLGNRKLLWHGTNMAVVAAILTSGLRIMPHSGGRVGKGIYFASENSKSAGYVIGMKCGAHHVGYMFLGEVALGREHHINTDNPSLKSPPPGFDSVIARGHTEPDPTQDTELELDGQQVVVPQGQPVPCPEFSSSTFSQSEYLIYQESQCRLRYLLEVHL

IC50 [nM]	Structure (SMILES)
50	O=C1NCC2c3c(cccc31)CCN2C(=O)Cc1cccnc1 (stereo unspecified)

target: Protein mono-ADP-ribosyltransferase PARP4 (Homo sapiens, UniProt Q9UKK3); assay: Inhibition of VPARP; settings: not given
Sequence (Q9UKK3 whole entry): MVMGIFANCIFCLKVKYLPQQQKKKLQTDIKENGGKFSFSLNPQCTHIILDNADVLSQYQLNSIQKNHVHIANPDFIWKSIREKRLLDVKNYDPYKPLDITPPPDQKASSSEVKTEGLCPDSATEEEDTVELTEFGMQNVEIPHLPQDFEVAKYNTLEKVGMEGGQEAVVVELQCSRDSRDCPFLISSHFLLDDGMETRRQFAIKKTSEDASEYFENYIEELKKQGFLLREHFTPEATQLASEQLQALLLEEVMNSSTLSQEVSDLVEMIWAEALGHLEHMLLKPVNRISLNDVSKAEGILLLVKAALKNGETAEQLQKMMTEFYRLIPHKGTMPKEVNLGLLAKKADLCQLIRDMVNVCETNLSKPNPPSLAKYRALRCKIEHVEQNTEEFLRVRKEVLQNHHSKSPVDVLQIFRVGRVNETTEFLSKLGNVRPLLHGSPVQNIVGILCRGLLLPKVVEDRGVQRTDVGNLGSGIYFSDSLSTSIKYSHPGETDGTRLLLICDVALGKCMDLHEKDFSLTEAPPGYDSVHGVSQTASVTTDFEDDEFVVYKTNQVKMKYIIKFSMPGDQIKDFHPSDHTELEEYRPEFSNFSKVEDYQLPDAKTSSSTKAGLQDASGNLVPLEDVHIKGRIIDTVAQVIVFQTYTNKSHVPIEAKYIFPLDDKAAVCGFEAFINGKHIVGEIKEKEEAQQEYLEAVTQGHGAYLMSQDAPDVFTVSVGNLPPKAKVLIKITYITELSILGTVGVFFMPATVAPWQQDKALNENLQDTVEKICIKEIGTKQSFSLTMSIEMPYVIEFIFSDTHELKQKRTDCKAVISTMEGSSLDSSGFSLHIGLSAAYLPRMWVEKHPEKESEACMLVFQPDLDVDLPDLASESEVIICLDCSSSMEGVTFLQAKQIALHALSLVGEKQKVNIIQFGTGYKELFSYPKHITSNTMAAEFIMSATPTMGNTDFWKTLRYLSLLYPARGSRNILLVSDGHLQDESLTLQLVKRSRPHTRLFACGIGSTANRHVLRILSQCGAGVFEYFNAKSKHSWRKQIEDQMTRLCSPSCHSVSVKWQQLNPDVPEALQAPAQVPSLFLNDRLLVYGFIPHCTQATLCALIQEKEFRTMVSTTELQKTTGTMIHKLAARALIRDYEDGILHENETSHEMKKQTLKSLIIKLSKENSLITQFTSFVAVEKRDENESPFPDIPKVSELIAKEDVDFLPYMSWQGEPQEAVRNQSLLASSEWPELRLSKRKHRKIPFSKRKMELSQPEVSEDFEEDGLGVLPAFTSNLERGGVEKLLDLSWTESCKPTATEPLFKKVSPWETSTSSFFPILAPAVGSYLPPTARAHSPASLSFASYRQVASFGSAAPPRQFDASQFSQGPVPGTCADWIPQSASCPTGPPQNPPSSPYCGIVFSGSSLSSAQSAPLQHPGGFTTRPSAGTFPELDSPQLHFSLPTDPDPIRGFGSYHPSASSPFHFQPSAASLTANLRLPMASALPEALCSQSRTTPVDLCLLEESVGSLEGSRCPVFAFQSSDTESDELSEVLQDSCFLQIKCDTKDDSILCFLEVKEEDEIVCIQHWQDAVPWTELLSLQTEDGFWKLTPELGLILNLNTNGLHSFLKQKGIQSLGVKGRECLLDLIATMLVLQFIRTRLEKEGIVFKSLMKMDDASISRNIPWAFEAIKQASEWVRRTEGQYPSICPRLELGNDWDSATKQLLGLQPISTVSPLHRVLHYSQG

IC50 [nM]	Structure (SMILES)
440	O=C1NCC2c3c(cccc31)CCN2C(=O)Cc1cccnc1 (stereo unspecified)

target: T3, Poly [ADP-ribose] polymerase tankyrase-1 (Homo sapiens, UniProt O95271); assay: Inhibition of Tankyrase 1; settings: not given
T3 sequence (O95271 whole entry): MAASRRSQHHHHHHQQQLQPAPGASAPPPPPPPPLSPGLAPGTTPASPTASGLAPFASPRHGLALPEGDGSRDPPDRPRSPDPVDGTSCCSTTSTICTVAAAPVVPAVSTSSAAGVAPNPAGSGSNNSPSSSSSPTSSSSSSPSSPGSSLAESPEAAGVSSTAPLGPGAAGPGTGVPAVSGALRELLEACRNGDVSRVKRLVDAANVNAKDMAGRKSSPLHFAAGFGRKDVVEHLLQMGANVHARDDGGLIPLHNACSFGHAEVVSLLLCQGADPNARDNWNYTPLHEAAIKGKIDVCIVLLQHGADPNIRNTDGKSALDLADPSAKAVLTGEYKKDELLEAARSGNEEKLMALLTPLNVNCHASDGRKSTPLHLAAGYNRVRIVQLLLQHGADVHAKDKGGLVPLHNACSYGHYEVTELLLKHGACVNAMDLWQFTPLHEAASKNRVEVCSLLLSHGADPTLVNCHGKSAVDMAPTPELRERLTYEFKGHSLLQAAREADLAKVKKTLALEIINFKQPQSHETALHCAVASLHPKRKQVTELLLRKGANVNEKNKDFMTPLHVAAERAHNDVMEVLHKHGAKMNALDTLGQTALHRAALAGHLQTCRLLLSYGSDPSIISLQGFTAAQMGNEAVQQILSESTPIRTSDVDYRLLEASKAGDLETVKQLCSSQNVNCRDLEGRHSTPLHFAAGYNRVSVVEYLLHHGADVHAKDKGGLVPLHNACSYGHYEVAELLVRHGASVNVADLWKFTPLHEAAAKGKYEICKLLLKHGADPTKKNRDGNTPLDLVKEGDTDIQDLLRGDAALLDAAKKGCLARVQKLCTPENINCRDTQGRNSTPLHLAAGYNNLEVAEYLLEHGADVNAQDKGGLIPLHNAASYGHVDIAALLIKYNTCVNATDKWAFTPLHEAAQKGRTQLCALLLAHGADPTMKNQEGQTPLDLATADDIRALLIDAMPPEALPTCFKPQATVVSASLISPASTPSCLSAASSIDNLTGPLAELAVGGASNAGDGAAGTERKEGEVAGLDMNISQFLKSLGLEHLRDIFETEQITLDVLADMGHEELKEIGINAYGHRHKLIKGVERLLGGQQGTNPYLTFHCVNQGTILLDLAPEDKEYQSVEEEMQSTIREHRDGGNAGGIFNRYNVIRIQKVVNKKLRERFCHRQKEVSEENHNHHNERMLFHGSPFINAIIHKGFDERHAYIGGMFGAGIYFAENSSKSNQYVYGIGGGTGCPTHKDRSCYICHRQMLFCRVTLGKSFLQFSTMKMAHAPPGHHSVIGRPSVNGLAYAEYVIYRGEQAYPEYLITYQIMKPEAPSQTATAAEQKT

IC50 [nM]	Structure (SMILES)
3500	O=C1NCC2c3c(cccc31)CCN2C(=O)Cc1cccnc1 (stereo unspecified)

system: not listed separately; assay: Half life in rat at 3 mg/kg, iv and po; type: ADME, organism-based; parameters: dose 3 mg/kg, route oral; settings: in vivo
Summary of the method: (§1)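 Rats received the compound both intravenously and orally, each at 3 mg/kg. Reported PK parameters are half-life (h), volume of distribution (L/kg), clearance (ml/min/kg), oral bioavailability (%F) and oral AUC (μM h).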

half-life [h]	Structure (SMILES)
1.7	O=C1NCC2c3c(cccc31)CCN2C(=O)Cc1cccnc1 (stereo unspecified)

system: Rattus norvegicus; assay: Volume of distribution in rat at 3 mg/kg, iv and po; type: ADME, organism-based; parameters: dose 3 mg/kg, route oral; settings: in vivo; summary of the method: as §1

Vd [L/kg]	Structure (SMILES)
3	O=C1NCC2c3c(cccc31)CCN2C(=O)Cc1cccnc1 (stereo unspecified)

system: not listed separately; assay: Oral bioavailability in rat at 3 mg/kg; type: ADME, organism-based; settings: in vivo; summary of the method: as §1

bioavailability [%]	Structure (SMILES)
51	O=C1NCC2c3c(cccc31)CCN2C(=O)Cc1cccnc1 (stereo unspecified)

system: not listed separately; assay: AUC in rat at 3 mg/kg, po; type: ADME, organism-based; parameters: dose 3 mg/kg, route oral; settings: plasma; summary of the method: as §1

AUC [µM·h]	Structure (SMILES)
2.3	O=C1NCC2c3c(cccc31)CCN2C(=O)Cc1cccnc1 (stereo unspecified)

system: not listed separately; assay: Inhibition of Cytochrome P450 at 10 uM; type: ADME; settings: not given

Activity	Structure (SMILES)
Not Active	O=C1NCC2c3c(cccc31)CCN2C(=O)Cc1cccnc1 (stereo unspecified)

target: Voltage-gated inwardly rectifying potassium channel KCNH2 (Homo sapiens, UniProt Q12809); assay: Binding affinity to potassium channel IKr at 10 uM; settings: not given
Sequence (Q12809 whole entry): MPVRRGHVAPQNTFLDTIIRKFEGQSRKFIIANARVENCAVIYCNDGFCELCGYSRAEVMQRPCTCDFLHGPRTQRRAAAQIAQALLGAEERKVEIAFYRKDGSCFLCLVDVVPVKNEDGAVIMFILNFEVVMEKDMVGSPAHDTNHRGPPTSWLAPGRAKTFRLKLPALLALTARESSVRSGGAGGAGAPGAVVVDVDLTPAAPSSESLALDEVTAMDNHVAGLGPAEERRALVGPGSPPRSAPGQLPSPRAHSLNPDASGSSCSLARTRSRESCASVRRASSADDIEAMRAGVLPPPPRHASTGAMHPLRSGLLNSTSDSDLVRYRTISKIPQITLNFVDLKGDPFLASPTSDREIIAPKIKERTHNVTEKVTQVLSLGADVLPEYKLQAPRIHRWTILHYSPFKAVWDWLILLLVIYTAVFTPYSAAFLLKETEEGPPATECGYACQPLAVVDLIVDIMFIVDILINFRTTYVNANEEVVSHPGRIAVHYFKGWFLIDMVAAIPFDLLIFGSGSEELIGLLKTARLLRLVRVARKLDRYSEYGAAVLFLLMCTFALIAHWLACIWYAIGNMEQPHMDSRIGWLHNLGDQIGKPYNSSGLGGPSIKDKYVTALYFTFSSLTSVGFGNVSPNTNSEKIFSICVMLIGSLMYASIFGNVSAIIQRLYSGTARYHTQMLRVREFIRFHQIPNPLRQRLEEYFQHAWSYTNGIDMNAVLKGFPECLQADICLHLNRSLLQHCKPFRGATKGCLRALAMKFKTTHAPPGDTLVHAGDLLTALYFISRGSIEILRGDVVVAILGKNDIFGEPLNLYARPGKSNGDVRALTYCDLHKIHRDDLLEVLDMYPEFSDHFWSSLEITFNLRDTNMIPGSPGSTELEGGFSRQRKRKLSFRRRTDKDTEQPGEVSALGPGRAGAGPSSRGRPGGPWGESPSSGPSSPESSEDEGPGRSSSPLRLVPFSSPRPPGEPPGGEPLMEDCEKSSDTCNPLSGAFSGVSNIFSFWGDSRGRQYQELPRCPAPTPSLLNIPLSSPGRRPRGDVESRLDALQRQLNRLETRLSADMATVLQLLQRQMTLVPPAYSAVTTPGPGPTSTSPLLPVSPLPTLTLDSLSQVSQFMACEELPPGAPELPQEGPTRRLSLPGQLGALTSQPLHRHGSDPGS

Structure (SMILES)	Activity
O=C1NCC2c3c(cccc31)CCN2C(=O)Cc1cccnc1 (stereo unspecified)	Not Active
